# Experimental data collected from several papers.
# Protocols differ between the studies behind these lines.
Structure (SMILES),organism,test,test system,conditions,measurement,result
C/C(=N\C1CCCCC1/N=C(\C)c1c(O)c2ccccc2oc1=O)c1c(O)c2ccccc2oc1=O (stereo not drawn),Penicillium verrucosum,"microbial growth, broth dilution",,48 h,MIC,62.5 µg/mL
O=c1[nH]c(CCl)nc2scc(-c3cccc(F)c3)c12,Trypanosoma brucei,"parasite growth, ATP luminescence",,24 h,EC50,1300 nM
C[C@@H]1[C@H](O)[C@@H](C)/C=C/C=C/C=C/C=C/C=C/C=C/C=C/[C@H](O[C@@H]2O[C@H](C)[C@@H](O)[C@H](N)[C@@H]2O)C[C@@H]2O[C@](O)(C[C@@H](O)C[C@@H](O)[C@H](O)CC[C@@H](O)C[C@@H](O)CC(=O)O[C@H]1C)C[C@H](O)[C@H]2C(=O)O,Candida albicans,"microbial growth, broth dilution",SP3902,48 h,MIC,< 0.25 µM
O=c1[nH]c(CCl)nc2scc(-c3ccccc3)c12,Trypanosoma brucei,"parasite growth, ATP luminescence",,48 h,EC50,1400 nM
Cn1cc(Nc2ncnc3ccc(-c4cccc(N5CCOCC5)c4)cc23)cn1,Trypanosoma brucei,"parasite growth, SYBR Green",,48 h,GI50,250 nM
CC(=O)N1CCN(c2ccc(OCC3COC(Cn4ccnc4)(c4ccc(Cl)cc4Cl)O3)cc2)CC1 (stereo not drawn),Candida albicans,"microbial growth, broth dilution",SP3903,48 h,MIC,2 µM
COc1c(N2C[C@@H]3CCCN[C@@H]3C2)c(F)cc2c(=O)c(C(=O)O)cn(C3CC3)c12,Enterococcus faecium,microbial growth,,clinical isolate,MIC90,64 µg/mL
c1cc(-c2ccc3ncnc(Nc4ncco4)c3c2)nc(N2C[C@H]3C[C@@H]2CO3)n1,Trypanosoma brucei,"parasite growth, SYBR Green",,48 h,GI50,4700 nM
CCOC(=O)c1cnc2c([N+](=O)[O-])cc(C(F)(F)F)cc2c1NC1CC1,Trypanosoma brucei,"parasite growth, resazurin",,72 h,EC50,> 10000 nM
FC(F)(F)c1cc(Nc2ncnc3ccc(-c4cccc(N5CCOCC5)c4)cc23)ccc1Cl,Trypanosoma brucei,"parasite growth, SYBR Green",GAMBIENSE,,GI50,250 nM
O=c1[nH]c(CCl)nc2scc(-c3ccccc3F)c12,Trypanosoma brucei,"parasite growth, ATP luminescence",,48 h,EC50,800 nM
c1cc(-c2ccc3ncnc(Nc4ncco4)c3c2)nc(N2CCOCC2)n1,Trypanosoma brucei,"parasite growth, SYBR Green",,48 h,GI50,230 nM
O=c1[nH]c(CCl)nc2scc(-c3ccc(F)cc3)c12,Trypanosoma brucei,"parasite growth, ATP luminescence",,48 h,EC50,1500 nM
C/C(=N\C(=O)/N=C(\C)c1c(O)c2ccccc2oc1=O)c1c(O)c2ccccc2oc1=O,Penicillium verrucosum,"microbial growth, broth dilution",,48 h,MIC,62.5 µg/mL
CC(=O)NC[C@H]1CN(c2ccc(N3CCOCC3)c(F)c2)C(=O)O1,Enterococcus faecium,microbial growth,,clinical isolate,MIC90,2 µg/mL
CCOC(=O)c1cnc2c([N+](=O)[O-])cc(C(F)(F)F)cc2c1NCCCN1CCOCC1,Trypanosoma brucei,"parasite growth, resazurin",,72 h,EC50,> 10000 nM
c1cc(-c2ccc3ncnc(Nc4ncco4)c3c2)nc(N2CCOCC2)c1,Trypanosoma brucei,"parasite growth, SYBR Green",GAMBIENSE,,GI50,2400 nM
CCS(=O)(=O)Oc1ccc(C=NNC(=O)CSc2nc3ccc(Cl)cc3c(=O)n2-c2ccccc2)cc1,Candida albicans,"microbial growth, well diffusion",,20 µg/mL,inhibition zone,3 mm
c1cc(-c2ccc3ncnc(Nc4ncco4)c3c2)cc(N2C[C@H]3C[C@@H]2CO3)c1,Trypanosoma brucei,"parasite growth, SYBR Green",,48 h,GI50,2100 nM
Cc1c2c(nn1C)CSCc1cc(n(C)n1)CSc1cc(c3ccccc3c1)OCCCc1c(C(=O)O)n(C)c3c-2c(Cl)ccc13,Enterococcus faecium,"microbial growth, broth dilution",,clinical isolate,MIC90,25 µM
C/C(=N\CCNCC/N=C(\C)c1c(O)c2ccccc2oc1=O)c1c(O)c2ccccc2oc1=O,Penicillium verrucosum,"microbial growth, broth dilution",,48 h,MIC,125 µg/mL
O=[N+]([O-])c1ccc(Nc2ncnc3ccc(-c4cccc(N5CCOCC5)c4)cc23)cc1C(F)(F)F,Trypanosoma brucei,"parasite growth, SYBR Green",,48 h,GI50,8.4 nM
C/C(=N\NC(=O)/N=C(\C)c1c(O)c2ccccc2oc1=O)c1c(O)c2ccccc2oc1=O,Penicillium verrucosum,"microbial growth, broth dilution",,48 h,MIC,62.5 µg/mL
CC1(C)S[C@@H]2[C@H](NC(=O)[C@H](N)c3ccccc3)C(=O)N2[C@H]1C(=O)O,Enterococcus faecium,microbial growth,,clinical isolate,MIC90,> 128 µg/mL
OC(Cn1cncn1)(Cn1cncn1)c1ccc(F)cc1F,Candida albicans,"microbial growth, broth dilution",SP3876,48 h,MIC,16 µM
C/C(=N\C(=S)/N=C(\C)c1c(O)c2ccccc2oc1=O)c1c(O)c2ccccc2oc1=O,Penicillium verrucosum,"microbial growth, broth dilution",,48 h,MIC,1.95 µg/mL
CN1CCN(c2cccc(-c3ccc4ncnc(Nc5ccc(Cl)c(Cl)c5)c4c3)c2)CC1,Trypanosoma brucei,"parasite growth, SYBR Green",,48 h,GI50,290 nM
